A value given as a limit tells only on which side of the number the result lay.

The target of test [1] is T1, Metabotropic glutamate receptor 4 (Homo sapiens, UniProt Q14833). Put plainly: Agonistic activity at mGlu4a receptor expressed in CHO cells. The format is functional, cell-based. The essentials: (§1)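 CHO cells expressing the receptor were kept at 37 °C in DMEM with 2 mM glutamine, 1% proline and 10% dialyzed FCS, and plated 2 days before assay. Cells were incubated 10 min in PBS with ligand, 10 µM forskolin and 1 mM IBMX, and cAMP was measured by RIA. Agonism is inhibition of forskolin-induced cAMP versus buffer-only control.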
T1 sequence (Q14833 whole entry): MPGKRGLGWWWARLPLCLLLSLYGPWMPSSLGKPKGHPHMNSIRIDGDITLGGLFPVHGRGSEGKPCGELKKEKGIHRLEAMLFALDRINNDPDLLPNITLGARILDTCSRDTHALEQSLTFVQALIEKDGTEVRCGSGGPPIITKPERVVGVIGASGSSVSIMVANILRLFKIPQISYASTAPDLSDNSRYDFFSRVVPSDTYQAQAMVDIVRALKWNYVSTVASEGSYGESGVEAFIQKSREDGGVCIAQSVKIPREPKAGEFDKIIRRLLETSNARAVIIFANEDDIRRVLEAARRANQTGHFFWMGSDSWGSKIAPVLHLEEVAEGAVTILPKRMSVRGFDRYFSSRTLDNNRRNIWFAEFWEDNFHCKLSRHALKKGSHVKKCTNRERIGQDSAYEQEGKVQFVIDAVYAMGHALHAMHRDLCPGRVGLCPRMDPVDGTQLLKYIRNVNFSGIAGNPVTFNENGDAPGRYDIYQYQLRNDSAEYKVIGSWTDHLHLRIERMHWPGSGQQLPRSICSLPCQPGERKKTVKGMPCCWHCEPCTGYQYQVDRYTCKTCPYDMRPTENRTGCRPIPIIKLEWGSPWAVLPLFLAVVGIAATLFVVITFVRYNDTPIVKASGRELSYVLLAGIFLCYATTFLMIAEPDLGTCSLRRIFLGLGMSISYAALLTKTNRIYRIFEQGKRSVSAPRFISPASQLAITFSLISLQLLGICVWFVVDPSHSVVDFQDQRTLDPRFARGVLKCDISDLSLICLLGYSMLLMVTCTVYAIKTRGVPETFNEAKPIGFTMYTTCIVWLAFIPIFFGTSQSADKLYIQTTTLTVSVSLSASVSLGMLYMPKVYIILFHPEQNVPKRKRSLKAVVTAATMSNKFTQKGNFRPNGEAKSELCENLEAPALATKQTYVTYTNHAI

For test [2], the target named is T2, Metabotropic glutamate receptor 1 (Homo sapiens, UniProt Q13255). In words: Agonistic activity at mGlu1-alpha receptor expressed in CHO cells. The format is functional, cell-based.
T2 sequence (Q13255 whole entry): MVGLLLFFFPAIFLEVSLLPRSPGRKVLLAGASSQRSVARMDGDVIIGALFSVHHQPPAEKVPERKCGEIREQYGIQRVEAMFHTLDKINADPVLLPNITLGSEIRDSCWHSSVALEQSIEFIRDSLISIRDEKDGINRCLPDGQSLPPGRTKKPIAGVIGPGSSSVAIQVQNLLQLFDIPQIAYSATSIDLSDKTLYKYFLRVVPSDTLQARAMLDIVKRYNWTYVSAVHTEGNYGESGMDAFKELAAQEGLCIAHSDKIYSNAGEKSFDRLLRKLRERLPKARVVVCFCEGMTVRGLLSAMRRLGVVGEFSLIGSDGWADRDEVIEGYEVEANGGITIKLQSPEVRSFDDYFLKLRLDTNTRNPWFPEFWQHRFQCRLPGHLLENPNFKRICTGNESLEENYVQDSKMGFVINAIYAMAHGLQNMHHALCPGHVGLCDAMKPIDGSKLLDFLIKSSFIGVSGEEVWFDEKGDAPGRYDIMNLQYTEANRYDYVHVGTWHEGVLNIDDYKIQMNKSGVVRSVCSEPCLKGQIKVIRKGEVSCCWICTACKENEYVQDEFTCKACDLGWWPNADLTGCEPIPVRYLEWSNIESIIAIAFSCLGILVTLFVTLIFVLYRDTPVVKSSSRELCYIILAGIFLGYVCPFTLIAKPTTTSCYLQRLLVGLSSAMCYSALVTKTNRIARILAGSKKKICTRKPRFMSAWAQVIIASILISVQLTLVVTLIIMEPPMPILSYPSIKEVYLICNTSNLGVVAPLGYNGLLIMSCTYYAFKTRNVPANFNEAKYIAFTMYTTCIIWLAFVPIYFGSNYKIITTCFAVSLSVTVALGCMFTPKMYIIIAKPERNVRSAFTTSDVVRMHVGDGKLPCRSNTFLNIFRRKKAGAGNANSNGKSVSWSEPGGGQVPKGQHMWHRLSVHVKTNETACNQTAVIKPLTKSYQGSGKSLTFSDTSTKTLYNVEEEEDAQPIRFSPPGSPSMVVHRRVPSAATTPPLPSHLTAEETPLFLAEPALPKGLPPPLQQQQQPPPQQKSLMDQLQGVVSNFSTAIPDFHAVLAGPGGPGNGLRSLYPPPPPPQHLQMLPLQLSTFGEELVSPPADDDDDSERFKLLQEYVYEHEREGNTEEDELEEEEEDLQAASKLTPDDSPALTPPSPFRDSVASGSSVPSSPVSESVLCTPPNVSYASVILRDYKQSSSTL
Test [3] has as its target T3, Metabotropic glutamate receptor 2 (Homo sapiens, UniProt Q14416). Put plainly: Agonistic activity at mGlu2 receptor expressed in CHO cells. The format is functional, cell-based. Put shortly:
as §1

The target in test [4] is T4, Metabotropic glutamate receptor 6 (Homo sapiens, UniProt O15303). In words: Agonistic activity at mGlu6 receptor expressed in CHO cells. The format is functional, cell-based. Put shortly:
as §1

In test [5] the target is T2, Metabotropic glutamate receptor 1. In words: Agonist activity of the compound at Metabotropic Excitatory Amino acid Receptors Expressed in CHO cells. mGlu1-alpha. The test is classed as functional, cell-based. Put shortly: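 CHO cells stably expressing mGlu1α, seeded 2 days before assay and labelled with [3H]inositol (1 µCi/mL) for 24 h. Ligand in PBS-LiCl for 20 min; total [3H]inositol mono-, bis- and trisphosphates by ion-exchange chromatography, fold over buffer-only control. EC50 from dose-response, mean ± SEM of at least two independent experiments.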

Test [6] has as its target T4, Metabotropic glutamate receptor 6. Put plainly: Agonist activity of the compound at Metabotropic Excitatory Amino acid Receptors Expressed in CHO cells. mGlu6. The test is classed as functional, cell-based. Put shortly: (§2)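 CHO cells expressing mGlu2, mGlu4a or mGlu6, seeded 2 days before assay. Incubated 10 min in PBS with ligand, 10 µM forskolin and 1 mM IBMX. […] EC50 from dose-response, mean ± SEM of at least two independent experiments.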

The target of test [7] is T3, Metabotropic glutamate receptor 2. Put plainly: Agonist activity of the compound at Metabotropic Excitatory Amino acid Receptors Expressed in CHO cells. mGlu2. The format is functional, cell-based. The essentials:
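CHO cells expressing mGlu2, mGlu4a or mGlu6, seeded 2 days before assay. Incubated 10 min in PBS with ligand, 10 µM forskolin and 1 mM IBMX. EC50 from dose-response, mean ± SEM of at least two independent experiments.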

In test [8] the target is Glutamate receptor ionotropic, kainate. In words: The compound was evaluated for agonist to competitive inhibition of radioligand ([3H]- kainic acid ) at Ionotropic glutamate receptor kainate. The test is classed as functional.
Test [9] deals with Glutamate NMDA receptor. Put plainly: The compound was evaluated for agonist activity at NMDA receptor in rat cortical wedge preparation. The format is functional. The essentials:
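Rat cortical wedge under superfusion. Test and standard compounds were dissolved in the superfusion medium, and the potential difference between the recording and reference electrodes was charted.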

Test [10] concerns the target Glutamate NMDA receptor. Put plainly: Agonistic activity at NMDA receptor of rat brain membrane using [3H]MK-801 as radioligand. The format is functional. Put shortly: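 Rat brain membranes were prepared per Ransom and Stec. [3H]MK-801 binding was run on fully stimulated membranes, with incubation lengthened to 4 h.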
For test [11], the target named is Glutamate receptor ionotropic, AMPA (Rattus norvegicus, UniProt P19490+P19491+P19492+P19493). In words: Agonistic activity at Ionotropic glutamate receptor AMPA of rat brain membrane using [3H]AMPA as radioligand. The format is functional.
For test [12], the target named is T1, Metabotropic glutamate receptor 4. In words: Agonist activity of the compound at Metabotropic Excitatory Amino acid Receptors Expressed in CHO cells. mGlu4a. The test is classed as functional, cell-based. Put shortly:
as §2

T3 sequence (Q14416 whole entry): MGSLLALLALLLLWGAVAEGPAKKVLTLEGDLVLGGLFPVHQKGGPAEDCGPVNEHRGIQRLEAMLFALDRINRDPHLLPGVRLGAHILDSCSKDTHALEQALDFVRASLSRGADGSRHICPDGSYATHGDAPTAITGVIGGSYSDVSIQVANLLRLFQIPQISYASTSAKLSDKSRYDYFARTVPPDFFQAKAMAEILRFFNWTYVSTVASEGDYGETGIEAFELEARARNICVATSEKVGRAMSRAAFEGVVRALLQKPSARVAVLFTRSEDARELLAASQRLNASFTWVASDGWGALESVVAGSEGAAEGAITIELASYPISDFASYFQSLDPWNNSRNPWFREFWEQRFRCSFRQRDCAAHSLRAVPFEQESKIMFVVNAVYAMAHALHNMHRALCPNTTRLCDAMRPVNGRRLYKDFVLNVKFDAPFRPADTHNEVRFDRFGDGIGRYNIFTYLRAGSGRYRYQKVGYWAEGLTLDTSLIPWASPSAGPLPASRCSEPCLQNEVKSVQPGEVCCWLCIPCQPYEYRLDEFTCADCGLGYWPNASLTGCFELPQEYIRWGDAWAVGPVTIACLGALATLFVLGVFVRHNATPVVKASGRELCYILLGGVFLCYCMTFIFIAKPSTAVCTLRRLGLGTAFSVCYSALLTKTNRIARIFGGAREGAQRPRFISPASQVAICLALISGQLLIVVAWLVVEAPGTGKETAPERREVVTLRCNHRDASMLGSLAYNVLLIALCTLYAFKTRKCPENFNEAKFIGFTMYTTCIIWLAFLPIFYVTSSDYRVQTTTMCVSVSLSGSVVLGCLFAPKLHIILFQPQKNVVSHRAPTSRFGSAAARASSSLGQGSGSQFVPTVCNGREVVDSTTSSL
T4 sequence (O15303 whole entry): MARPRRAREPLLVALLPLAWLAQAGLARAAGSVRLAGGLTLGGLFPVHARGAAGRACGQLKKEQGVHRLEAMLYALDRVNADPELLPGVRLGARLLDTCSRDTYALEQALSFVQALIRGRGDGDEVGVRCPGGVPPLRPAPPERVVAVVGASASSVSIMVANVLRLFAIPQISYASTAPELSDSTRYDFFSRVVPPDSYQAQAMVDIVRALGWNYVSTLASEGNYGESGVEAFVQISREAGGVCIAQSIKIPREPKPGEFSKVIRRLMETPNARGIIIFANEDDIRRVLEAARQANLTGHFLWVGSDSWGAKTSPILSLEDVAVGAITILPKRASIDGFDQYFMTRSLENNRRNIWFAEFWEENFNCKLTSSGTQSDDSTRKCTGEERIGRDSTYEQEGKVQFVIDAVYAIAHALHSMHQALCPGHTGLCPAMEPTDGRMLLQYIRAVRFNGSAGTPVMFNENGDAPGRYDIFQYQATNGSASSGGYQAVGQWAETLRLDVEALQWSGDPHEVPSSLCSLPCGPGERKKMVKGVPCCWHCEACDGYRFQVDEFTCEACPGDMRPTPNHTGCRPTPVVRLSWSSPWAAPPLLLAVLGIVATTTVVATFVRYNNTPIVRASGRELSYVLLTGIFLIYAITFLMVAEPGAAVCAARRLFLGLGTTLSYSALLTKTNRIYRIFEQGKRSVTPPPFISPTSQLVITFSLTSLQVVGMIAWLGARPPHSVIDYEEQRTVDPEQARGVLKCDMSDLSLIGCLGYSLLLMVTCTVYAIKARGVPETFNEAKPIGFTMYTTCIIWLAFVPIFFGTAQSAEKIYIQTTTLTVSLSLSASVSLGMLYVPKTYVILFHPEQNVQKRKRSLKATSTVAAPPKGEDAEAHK

By EC50 is commonly meant the concentration at which the effect is half-maximal. A low value points to higher potency in that assay. With `Cc1onc(O)c1CCC(N)C(=O)O` (stereo not drawn), the EC50 in [1] is greater than 3000 µM; in test [2], greater than 1000 µM; in test [3], greater than 1000 µM; in test [4], 82 µM.
Regarding `NC(CCCCC(=O)O)C(=O)O` (stereo not drawn), the EC50 in test [2], in test [3] and in test [4] was greater than 1000 µM throughout.
For `Cc1o[nH]c(=O)c1CCCCC(N)C(=O)O` (stereo not drawn), the EC50 in test [2], in [3] and in test [4] was greater than 1000 µM throughout.
With `N[C@H](CCCC(=O)O)C(=O)O`, the concentration giving a half-maximal response (EC50) in test [2], in [3] and in test [4] was greater than 1000 µM each time.
As for `Cc1onc(O)c1C[C@@H](N)C(=O)O`, the concentration for a half-maximal effect (EC50) in test [5], in [6] and in test [7] was greater than 1000 µM in each case.
What is called IC50 is the concentration at which inhibition is half-maximal. Low readings indicate greater potency, high ones weaker potency. As to `Cc1o[nH]c(=O)c1C(N)C(=O)O` (stereo not drawn), the concentration for half-maximal inhibition (IC50) (in [8]; on Glutamate NMDA receptor [10]; in [11]) was greater than 100 µM in each case. In addition, the values for the EC50 (in test [5]; at Glutamate NMDA receptor [9]; in test [6]) were greater than 1000 µM, 12 µM and greater than 1000 µM, respectively.
As for `NC(CCCCCC(=O)O)C(=O)O` (stereo not drawn), the 50% effective concentration (EC50) in test [2], in [3] and in test [4] was greater than 1000 µM in each case.
For the compound `Cc1onc(O)c1CCCC(N)C(=O)O` (stereo not drawn), the EC50 in test [1] was greater than 3000 µM; in test [2] it was greater than 1000 µM; in test [3], greater than 1000 µM; in test [4], 410 µM.
Regarding `N[C@@H](CCCC(=O)O)C(=O)O` [(S)-2-AMINOADIPIC ACID], the EC50 was greater than 3000 µM in [1], greater than 1000 µM in [2], 35 µM in test [3] and 140 µM in test [4].
Take `Cc1onc(O)c1C[C@H](N)C(=O)O` [(S)-AMPA]: the EC50 was greater than 1000 µM in [5], 220 µM in test [6], greater than 1000 µM in test [7] and greater than 3000 µM in test [12].
As to `N[C@@H](CC(=O)O)C(=O)O` [ASPARTIC ACID], the EC50 in test [2], in test [3] and in [4] was greater than 1000 µM each time.
In the case of `N[C@H](CC(=O)O)C(=O)O` [D-ASPARTATE], the concentration for a half-maximal effect (EC50) in test [2], in test [3] and in test [4] was greater than 1000 µM in each case.

Values taken from ChEMBL document CHEMBL1129268 (J Med Chem, 1996).
